# Test results published in ChEMBL document CHEMBL1124219, “Inhibition of porcine pepsin by two substrate analogues containing statine. The effect of histidine at the P2 subsite on the inhibition of aspartic proteinases” (J Med Chem, 1988).
# *1 amine or outer side, *2 acyl side, *3 side chain or, on linkers, in order; H or OH if unused. Where a SMILES comes first, the peptide text is derived from it. [ ]: non-standard residue; d: D form. The star is where a group is joined. ξ: configuration not given here. Sta(3ξ) = CC(C)C[C@H](N[*:1])C(O)CC(=O)[*:2]; X1 = CC(C)CC(N[*:1])C(O)CC(C(=O)[*:2])C(C)C; Sta = CC(C)C[C@H](N)[C@@H](O)CC(=O)O; NMeH = CN[C@@H](Cc1c[nH]cn1)C(=O)O; NHCH2(2-pyridyl) = c1ccc(CN*)nc1; Isobutyryl = CC(C)C(=O)*; Boc = CC(C)(C)OC(=O)*
# Columns and labels:
# Pepsin A [1] = biological target: T1, Pepsin A (Homo sapiens, UniProt P0DJD9); assay: Inhibition of human pepsin at pH 2.0
# T1 sequence (P0DJD9 whole entry): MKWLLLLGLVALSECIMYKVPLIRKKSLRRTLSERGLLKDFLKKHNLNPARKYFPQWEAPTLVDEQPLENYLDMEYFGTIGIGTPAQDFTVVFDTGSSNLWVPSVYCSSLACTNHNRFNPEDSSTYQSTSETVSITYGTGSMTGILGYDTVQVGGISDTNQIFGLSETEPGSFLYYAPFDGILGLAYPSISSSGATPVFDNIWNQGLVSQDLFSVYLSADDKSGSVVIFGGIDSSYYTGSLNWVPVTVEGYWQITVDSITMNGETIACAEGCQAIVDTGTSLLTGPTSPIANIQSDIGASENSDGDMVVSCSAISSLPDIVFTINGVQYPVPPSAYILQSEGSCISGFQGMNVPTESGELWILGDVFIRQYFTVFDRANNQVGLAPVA
# Pepsin A [2] = biological target: T1, Pepsin A; assay: Inhibition of human pepsin at pH 3.1
# Cathepsin D [3] = biological target: T2, Cathepsin D (Bos taurus, UniProt P80209); assay: Inhibition of bovine cathepsin D at pH 3.1
# T2 sequence (P80209 whole entry): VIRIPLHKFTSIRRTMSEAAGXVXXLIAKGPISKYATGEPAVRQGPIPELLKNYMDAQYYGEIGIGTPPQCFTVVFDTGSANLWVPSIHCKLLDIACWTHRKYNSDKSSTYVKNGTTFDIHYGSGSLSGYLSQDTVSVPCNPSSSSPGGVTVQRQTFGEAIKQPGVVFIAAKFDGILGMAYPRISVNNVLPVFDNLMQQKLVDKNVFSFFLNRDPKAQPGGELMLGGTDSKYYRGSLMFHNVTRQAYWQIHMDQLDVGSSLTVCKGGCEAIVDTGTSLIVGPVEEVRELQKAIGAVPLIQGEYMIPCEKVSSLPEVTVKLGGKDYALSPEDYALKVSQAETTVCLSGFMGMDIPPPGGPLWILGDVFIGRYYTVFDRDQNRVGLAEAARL
# Cathepsin D [4] = biological target: T2, Cathepsin D; assay: Inhibition of bovine cathepsin D at pH 3.2
# Renin [5] = biological target: T3, Renin (Homo sapiens, UniProt P00797); assay: Inhibition of human renin at pH 6.0
# T3 sequence (P00797 whole entry): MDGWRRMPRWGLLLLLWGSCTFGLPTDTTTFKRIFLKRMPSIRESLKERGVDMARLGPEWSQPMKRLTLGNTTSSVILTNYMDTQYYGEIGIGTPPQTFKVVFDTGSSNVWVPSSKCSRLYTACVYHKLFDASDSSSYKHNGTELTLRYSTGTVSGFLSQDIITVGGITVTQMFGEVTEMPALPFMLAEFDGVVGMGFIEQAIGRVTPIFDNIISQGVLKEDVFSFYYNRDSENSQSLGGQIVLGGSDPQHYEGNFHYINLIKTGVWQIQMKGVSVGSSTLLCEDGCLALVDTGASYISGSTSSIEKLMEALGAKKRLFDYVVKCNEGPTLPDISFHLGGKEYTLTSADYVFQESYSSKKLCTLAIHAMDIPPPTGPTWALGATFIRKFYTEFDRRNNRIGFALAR
# Renin [6] = biological target: T3, Renin; assay: Inhibition of human renin at pH 7.0
# Pepsin A [7] = biological target: T4, Pepsin A (Sus scrofa, UniProt P00791); assay: Inhibition of porcine pepsin at pH 2.0
# T4 sequence (P00791 whole entry): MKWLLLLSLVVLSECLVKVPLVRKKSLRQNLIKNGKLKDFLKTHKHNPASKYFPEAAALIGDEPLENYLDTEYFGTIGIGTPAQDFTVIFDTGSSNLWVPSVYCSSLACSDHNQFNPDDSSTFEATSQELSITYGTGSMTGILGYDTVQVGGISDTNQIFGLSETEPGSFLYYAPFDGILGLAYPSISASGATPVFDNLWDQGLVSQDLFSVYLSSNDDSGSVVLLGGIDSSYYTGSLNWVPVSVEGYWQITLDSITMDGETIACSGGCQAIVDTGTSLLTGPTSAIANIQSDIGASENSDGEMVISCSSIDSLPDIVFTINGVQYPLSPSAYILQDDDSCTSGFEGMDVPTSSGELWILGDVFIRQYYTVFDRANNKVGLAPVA
# Renin [8] = biological target: T3, Renin; assay: Inhibition of human renin at pH 7.4
# Pepsin A [9] = biological target: T4, Pepsin A; assay: Inhibition of porcine pepsin at pH 4.0
# How it was run: (§1)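 Hydrolysis was followed as the absorbance drop at 290 nm over the first 5–10% of reaction. Percent activity was plotted against inhibitor concentration to give IC50, and Ki = (IC50 − 0.5Et)/(1 + S/Km).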
# Pepsin A [10] = biological target: T4, Pepsin A; assay: Inhibition of porcine pepsin at pH 1.9
# Cathepsin D [11] = biological target: T2, Cathepsin D; assay: Inhibition of bovine cathepsin D at pH 3.3(no inhibition)
# Pepsin A [12] = biological target: T4, Pepsin A; assay: Inhibition of porcine pepsin at pH 4; how it was run: as §1
# Pepsin A [13] = biological target: T4, Pepsin A; assay: Inhibition of porcine pepsin at pH 4.0 (time-dependent inhibition, T1/2>30 s)
IC50 (Pepsin A [7]) [µM],Ki (Renin [8]) [µM],Ki (Pepsin A [9]) [µM],SMILES,further results
–,–,–,CC[C@H](C)[C@H](NC(=O)C(F)(F)C(=O)[C@H](CC(C)C)NC(=O)[C@H](Cc1c[nH]cn1)NC(=O)[C@H](Cc1ccccc1)NC(=O)OC(C)(C)C)C(=O)NCc1ccccn1,IC50 (Pepsin A [1]): 42 µM; IC50 (Pepsin A [2]): 60 µM; IC50 (Cathepsin D [3]): 40 µM; IC50 (Cathepsin D [4]): 1.7 µM
–,–,–,CC[C@H](C)[C@H](NC(=O)C(F)(F)C(=O)C(CC(C)C)NC(=O)[C@H](Cc1c[nH]cn1)NC(=O)[C@H](Cc1ccccc1)NC(=O)OC(C)(C)C)C(=O)NCc1ccccn1 (stereo not given in full),IC50 (Renin [5]): 0.0014 µM; IC50 (Renin [6]): 0.01 µM
0.06,–,–,COC(=O)CC(O)[C@H](CC(C)C)NC(=O)[C@H](C)NC(=O)CC(O)[C@H](CC(C)C)NC(=O)[C@@H](NC(=O)[C@H](Cc1ccccc1)NC(=O)OCc1ccccc1)C(C)C (stereo not given in full),–
0.014,–,–,COC(=O)CC(O)[C@H](CC(C)C)NC(=O)[C@H](C)NC(=O)CC(O)[C@H](CC(C)C)NC(=O)[C@H](Cc1ccccc1)NC(=O)[C@H](Cc1ccccc1)NC(=O)OC(C)(C)C (stereo not given in full),IC50 (Renin [5]): 0.0035 µM
0.85,–,–,COC(=O)CC(O)[C@H](CC(C)C)NC(=O)[C@H](C)NC(=O)CC(O)[C@H](CC(C)C)NC(=O)[C@H](Cc1c[nH]cn1)NC(=O)[C@H](Cc1c[nH]c2ccccc12)NC(=O)OC(C)(C)C (stereo not given in full),IC50 (Renin [5]): 0.0055 µM
–,0.009,< 0.001,COC(=O)[C@H](Cc1ccccc1)NC(=O)[C@H](CC(C)C)NC(=O)CC(O)[C@H](CC(C)C)NC(=O)CCCNC(=O)[C@H](Cc1ccccc1)NC(=O)[C@@H]1CCCN1C(=O)CCCN (stereo not given in full),–
–,1.1,0.067,COC(=O)[C@H](Cc1ccccc1)NC(=O)[C@H](CC(C)C)NC(=O)CC(O)[C@H](CC(C)C)NC(=O)[C@H](Cc1c[nH]cn1)NC(=O)COC(=O)C(C)(C)C (stereo not given in full),–
–,1.7,0.012,COC(=O)[C@H](Cc1ccccc1)NC(=O)[C@H](CC(C)C)NC(=O)CC(O)[C@H](CC(C)C)NC(=O)[C@H](CC(C)C)NC(=O)COC(=O)C(C)(C)C (stereo not given in full),–
–,–,–,CC(C)CC(NC(=O)CCc1ccccc1)SCC(O)C(CC1CCCCC1)NC(=O)[C@H](Cc1cnc[nH]1)NC(=O)[C@H](Cc1ccccc1)NC(=O)OC(C)(C)C (stereo not given in full),IC50 (Cathepsin D [3]): > 100 µM; IC50 (Pepsin A [10]): > 100 µM; IC50 (Renin [5]): 0.007 µM
–,–,–,CC[C@H](C)[C@H](NC(=O)[C@@H](NC[C@H](CC(C)C)NC(=O)[C@H](Cc1c[nH]cn1)NC(=O)[C@H](Cc1ccccc1)NC(=O)[C@@H]1CCCN1C(=O)[C@H](Cc1c[nH]cn1)NC(=O)[C@@H]1CCCN1)C(C)C)C(=O)N[C@@H](Cc1c[nH]cn1)C(=O)N[C@@H](CCCCN)C(=O)O,IC50 (Cathepsin D [11]): > 700 µM; IC50 (Renin [6]): 0.01 µM
6.8,–,–,CC[C@H](C)[C@H](NC(=O)C(CC(O)C(CC(C)C)NC(=O)[C@H](Cc1c[nH]cn1)N(C)C(=O)[C@H](Cc1ccccc1)NC(=O)[C@@H]1CCCN1C(=O)OC(C)(C)C)C(C)C)C(=O)NCc1ccccn1 (stereo not given in full) (Boc-PF[NMeH][X1]I-{NHCH2(2-pyridyl)}),IC50 (Cathepsin D [4]): 6.3 µM; IC50 (Renin [5]): 0.00026 µM
–,–,–,COC(=O)[C@H](Cc1ccccc1)NC(=O)[C@H](C)NC(=O)C[C@H](O)[C@H](CC(C)C)NC(=O)[C@H](Cc1c[nH]cn1)NC(=O)CNC(=O)[C@@H](N)Cc1ccccc1 (H-FGH[Sta]AF-OMe),Ki (Pepsin A [12]): 0.15 µM
–,–,–,COC(=O)[C@H](Cc1ccccc1)NC(=O)[C@H](C)NC(=O)C[C@H](O)[C@H](CC(C)C)NC(=O)[C@@H](NC(=O)CNC(=O)[C@@H](N)Cc1ccccc1)C(C)C (H-FGV[Sta]AF-OMe),Ki (Pepsin A [13]): < 0.001 µM
–,0.008,0.034,CC(C)C[C@H](NC(=O)CC(O)[C@H](CC(C)C)NC(=O)[C@H](Cc1c[nH]cn1)NC(=O)[C@H](Cc1ccccc1)NC(=O)[C@@H]1CCCN1C(=O)[C@@H](N)Cc1c[nH]cn1)C(=O)N[C@@H](Cc1ccccc1)C(N)=O (stereo not given in full) (H-HPFH[Sta(3ξ)]LF-NH2),–
–,0.099,0.004,CC(C)C[C@H](NC(=O)CC(O)[C@H](CC(C)C)NC(=O)[C@H](C)NC(=O)[C@H](Cc1ccccc1)NC(=O)[C@@H]1CCCN1C(=O)[C@H](Cc1c[nH]cn1)NC(=O)C(C)C)C(=O)N[C@@H](Cc1ccccc1)C(N)=O (stereo not given in full) (Isobutyryl-HPFA[Sta(3ξ)]LF-NH2),–
–,0.016,0.023,CC(C)C[C@H](NC(=O)CC(O)[C@H](CC(C)C)NC(=O)[C@H](Cc1c[nH]cn1)NC(=O)[C@H](Cc1ccccc1)NC(=O)[C@@H]1CCCN1C(=O)[C@H](Cc1c[nH]cn1)NC(=O)C(C)C)C(=O)N[C@@H](Cc1ccccc1)C(N)=O (stereo not given in full) (Isobutyryl-HPFH[Sta(3ξ)]LF-NH2),–
1.3,–,–,COC(=O)CC(O)[C@H](CC(C)C)NC(=O)[C@H](C)NC(=O)CC(O)[C@H](CC(C)C)NC(=O)[C@H](Cc1cnc[nH]1)NC(=O)[C@H](Cc1ccccc1)NC(=O)OC(C)(C)C (stereo in doubt; 15),–
1.3,–,–,COC(=O)CC(O)[C@H](CC(C)C)NC(=O)[C@H](C)NC(=O)CC(O)[C@H](CC(C)C)NC(=O)[C@H](Cc1cnc[nH]1)NC(=O)[C@H](Cc1ccccc1)NC(=O)OC(C)(C)C (stereo in doubt; 17),–
